# ChEMBL document CHEMBL1122953, “Synthesis and antiarrhythmic and parasympatholytic properties of substituted phenols. 3. Modifications to the linkage region (region 3)” (1985)
# Activity calls are given as the source filed them. The calls are words filed in the database; no cut-off is given here.
# Columns and labels:
# Canis familiaris [1] = organism: Canis familiaris; assay: Antiarrhythmic activity estimated by using the ouabain intoxicated dog model and the active dose of base in ouabain dog was reported.; format: functional, Canis lupus familiaris, Heart
# How it was run: (§1)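 Dogs; ECG lead II recorded. Ouabain given iv as boluses of 40 µg/kg, then 20 µg/kg 30 min later, then 10 µg/kg every 15 min until a stable ventricular arrhythmia (>95% ectopic ventricular complexes) persisted 15 min. Test drug infused iv at 0.5 mg/kg per min until normal sinus rhythm held at least 10 min. Active dose is the mean of experiments ± SEM.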
# Canis familiaris [2] = assay: Antiarrhythmic activity estimated by using the ouabain intoxicated dog model and the active dose of base in ouabain dog was reported. at a dose of 10 mg/kg; Not effective; format: functional, organism-based; design: dose 10 mg/kg; conditions: Canis lupus familiaris, Heart; how it was run: as §1
# Cavia porcellus = organism: Cavia porcellus; assay: Parasympatholytic activity and the % inhibition of guinea pig ileum contractile force at 4 mg/L of base was reported.; format: functional
# How it was run: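 Isolated guinea pig ileum, electrically stimulated so contraction comes from acetylcholine released by postganglionic parasympathetic nerves. After about 60 min equilibration, tension was measured just before and during the steady-state response to drug at 4 mg/L. Result is % inhibition of contractile force.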
# Canis familiaris [3] = assay: Antiarrhythmic activity estimated by using the ouabain intoxicated dog model and the active dose of base in ouabain dog was reported at a dose of 20 mg/kg; Not effective; format: functional, organism-based; design: dose 20 mg/kg; conditions: Canis lupus familiaris, Heart; how it was run: as §1
# Canis familiaris [4] = organism: Canis familiaris; assay: Antiarrhythmic activity estimated by using the ouabain intoxicated dog model and the active dose of base in ouabain dog was reported; Not effective; format: functional, organism-based; conditions: Canis lupus familiaris; Heart; how it was run: as §1
# Canis familiaris [5] = organism: Canis familiaris; assay: Dose at which ouabain dog caused ventricular flutter; format: functional, Canis lupus familiaris, Heart; how it was run: as §1
# Canis familiaris [6] = organism: Canis familiaris; assay: Dose at which ouabain dog failed to produce normal sinus rhythm; format: functional, Canis lupus familiaris; how it was run: as §1
SMILES,Dose (Canis familiaris [1]) [mg/kg],Inhibition (Cavia porcellus) [%],also measured
Cc1ccccc1C(=O)Nc1cc(CN2CCCC2)c(O)c(CN2CCCC2)c1,2.7,,
O=C(c1cc(CN2CCCC2)c(O)c(CN2CCCC2)c1)c1cc(CN2CCCC2)c(O)c(CN2CCCC2)c1,,,DOSE (Canis familiaris [2]): inactive
CN(C(=O)c1ccccc1)c1cc(CN2CCCC2)c(O)c(CN2CCCC2)c1,16.2,5,
Cc1cccc(C)c1C(=O)Nc1cc(CN2CCCC2)c(O)c(CN2CCCC2)c1,3.2,,
O=C(Nc1ccccc1)Nc1cc(CN2CCCC2)c(O)c(CN2CCCC2)c1,3.6,,
O=C(Nc1cc(CN2CCOCC2)c(O)c(CN2CCOCC2)c1)c1ccccc1,16.5,,
COc1ccc(C(=O)c2cc(CN3CCCC3)c(O)c(CN3CCCC3)c2)cc1,4.5,12,
O=C(Nc1ccccc1)c1cc(CN2CCCC2)c(O)c(CN2CCCC2)c1,2.8,31,
Cl.Oc1c(CN2CCCC2)cc(OCc2ccccc2)cc1CN1CCCC1,2,62,
Cc1ccccc1NC(=O)c1cc(CN2CCCC2)c(O)c(CN2CCCC2)c1,2.9,,
CC(C)N(CCC(C(N)=O)(c1ccccc1)c1ccccn1)C(C)C (configuration not stated) [DISOPYRAMIDE],4.4,81,
O=C(Nc1cc(CN2CCCCC2)c(O)c(CN2CCCCC2)c1)c1ccccc1,3,33,
O=C(c1ccccc1)c1cc(CN2CCCC2)c(O)c(CN2CCCC2)c1,2.4,9,
Cc1cccc(C)c1NC(=O)c1cc(CN2CCCC2)c(O)c(CN2CCCC2)c1,4.5,,
O=S(=O)(Nc1cc(CN2CCCC2)c(O)c(CN2CCCC2)c1)c1ccccc1,10,,
C=C[C@H]1CN2CC[C@H]1C[C@@H]2[C@@H](O)c1ccnc2ccc(OC)cc12 [QUINIDINE],10.5,62,
O=C(Nc1nccs1)c1cc(CN2CCCC2)c(O)c(CN2CCCC2)c1,,,DOSE (Canis familiaris [3]): inactive
Cl.Oc1c(CN2CCCC2)cc(Cc2ccccc2)cc1CN1CCCC1,,14.3,DOSE (Canis familiaris [4]): inactive
O=C(/C=C/c1ccccc1)Nc1cc(CN2CCCC2)c(O)c(CN2CCCC2)c1,14,,Dose (Canis familiaris [5]): 8 mg/kg
Oc1c(CN2CCCC2)cc(Nc2ccccc2)cc1CN1CCCC1,5,,Dose (Canis familiaris [6]): 17.5 mg/kg
CCN(CC)CCNC(=O)c1ccc(N)cc1.Cl [PROCAINAMIDE HYDROCHLORIDE],29,0,
O=C(Nc1cc(CN2CCCC2)c(O)c(CN2CCCC2)c1)c1ccccc1,3.4,,
Oc1c(CN2CCCC2)cc(Nc2ncnc3ccccc23)cc1CN1CCCC1 [CHANGROLIN],5.5,43,
O=C(c1ccc(Cl)cc1)c1cc(CN2CCCC2)c(O)c(CN2CCCC2)c1,4.8,,
